Measurements from different studies.
Protocols differ between the studies behind these lines.
Target: Myosin light chain kinase family member 4 (MYLK4, Homo sapiens, UniProt Q86YV6)
Residues used in one study (Q86YV6 1-388): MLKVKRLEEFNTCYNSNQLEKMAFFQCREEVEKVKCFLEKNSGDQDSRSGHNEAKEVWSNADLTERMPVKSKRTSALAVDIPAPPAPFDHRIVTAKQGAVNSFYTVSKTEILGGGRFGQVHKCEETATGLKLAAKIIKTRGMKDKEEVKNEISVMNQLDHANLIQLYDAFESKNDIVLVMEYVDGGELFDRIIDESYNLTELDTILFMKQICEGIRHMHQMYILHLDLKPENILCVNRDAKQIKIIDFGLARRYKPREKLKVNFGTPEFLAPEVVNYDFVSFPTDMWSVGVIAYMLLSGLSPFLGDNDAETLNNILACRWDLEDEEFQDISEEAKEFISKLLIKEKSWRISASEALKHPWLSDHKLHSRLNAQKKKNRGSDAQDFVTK

SMILES	assay	setting	measurement	result
Nc1ncnc2occ(-c3ccc(NC(=O)Nc4cc(C(F)(F)F)ccc4F)cc3)c12	enzyme activity, inhibitor	20 µM	remaining activity	48%
O=C(Nc1cnn(-c2csc(C(=O)NC3COC3)c2)c1)Nc1ccccc1Cl	enzyme activity, inhibitor	5 µM	remaining activity	85.2%
Nc1c(C(=O)NCc2ccc(C(=O)NCCCC3CCCCC3)cc2)cnn1-c1ccccc1	cell-free assay, competition with immobilised ligand	0.1 µM	remaining binding	100%
Fc1cccc(-n2cnc3c(NCc4nc5c(F)c(F)ccc5[nH]4)nc(N4CCOCC4)nc32)c1	binding, competition with immobilised ligand	10 µM	binding vs control	2.1%
O=C(Nc1cnn(-c2csc(C(=O)NC3COC3)c2)c1)Nc1c(F)cccc1Cl	enzyme activity, inhibitor	5 µM	remaining activity	91.7%
O=[N+]([O-])c1cccc2[nH]c(CNc3nc(N4CCOCC4)nc4c3ncn4-c3ccsc3)nc12	binding, competition with immobilised ligand	10 µM	binding vs control	2.6%
CCCOc1ccc([C@@H]2[C@@H](C(=O)O)[C@H](c3ccc4c(c3)OCO4)CN2CC(=O)Nc2c(CC)cccc2CC)cc1	cell-free assay, competition with immobilised ligand	1 µM	remaining binding	100%
Cc1ccc(C(=O)Nc2ccc(CN3CCN(C)CC3)c(C(F)(F)F)c2)cc1C#Cc1cnc2cccnn12	enzyme activity, inhibitor	23.5 nM	remaining activity	92%
